Consider one compound from ChEMBL document CHEMBL4043311, “Developing Equipotent Teixobactin Analogues against Drug-Resistant Bacteria and Discovering a Hydrophobic Interaction between Lipid II and Teixobactin” (J Med Chem, 2018).

Converted amounts (≈) assume the structure as drawn. The source made the active and inactive calls. Some results are limits rather than exact numbers.

In assay [1] the test system is Staphylococcus aureus. The assay can be described thus: Antibacterial activity against methicillin-resistant Staphylococcus aureus BAA-1695 after 20 hrs by broth microdilution method. It counts as functional. Particulars: BAA-1695, 20 h. An outline of the steps:
(§1)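 Broth microdilution per CLSI in cation-adjusted Mueller-Hinton broth with 0.002% polysorbate 80. Analogues were made up as 10 mg/mL DMSO stocks, then diluted in MHB. Inoculum approx. 5×10^5 cells/mL. Incubated 20 h at 37°C; MIC taken as the lowest concentration with no visible growth. Run three times.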
(In broth dilution the organism is exposed to a series of concentrations in liquid medium.)

Assay [2] relates to Staphylococcus aureus. Put plainly: Antibacterial activity against methicillin-sensitive Staphylococcus aureus TH 4806 after 20 hrs by broth microdilution method. The class given is functional. Particulars: TH 4806, 20 h. An outline of the steps: as §1
Another assay concerns Enterococcus faecalis. Put plainly: Antibacterial activity against […] Enterococcus faecalis ATCC 29212 after 20 hrs by broth microdilution method. The class given is functional. Particulars: ATCC 29212, 20 h. A digest of the protocol: as §1
The test system of assay [3] is Streptococcus pneumoniae. The assay can be described thus: Antibacterial activity against Streptococcus pneumoniae D39 after 20 hrs by broth microdilution method. It counts as functional. Particulars: D39, 20 h. A digest of the protocol:
(§2)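 CLSI broth microdilution in cation-adjusted Mueller-Hinton broth with 3% lysed horse blood for streptococci and 0.002% polysorbate 80. Compounds taken from 10 mg/mL DMSO stocks and diluted in broth. Inoculum about 5×10^5 cells/mL. After 20 h at 37 °C, MIC read as lowest concentration with no visible growth. Done three times.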

The next assay has as its system Streptococcus pyogenes. Put plainly: Antibacterial activity against Streptococcus pyogenes ATCC 19615 after 20 hrs by broth microdilution method. The settings on record: ATCC 19615, 20 h. It counts as functional. A digest of the protocol: as §2
Assay [4] has as its system Staphylococcus aureus. Put plainly: Antibacterial activity against Staphylococcus aureus ATCC 29213 at lipid 2/test compound molar ratio 2 preincubated with lipid 2 for 30 mins followed by bacterial inoculation measured after overnight incubation. It counts as functional. A digest of the protocol: (§3)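 Test agent at 4x or 8x its broth MIC mixed with lipid II or C55-P (2x or 0.5x molar excess over compound) in MHII broth with 0.05% tween-80, 30 min at rt; exponential S. aureus ATCC 29213 then added to final OD600 0.001. Overnight at 37 °C; growth judged by eye and plate-reader absorbance. Run two or three times.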

Assay [5] has as its system Staphylococcus aureus. Put plainly: Antibacterial activity against Staphylococcus aureus ATCC 29213 at undecaprenyl-phosphate/test compound molar ratio 0.5 to 2 preincubated with undecaprenyl-phosphate for 30 mins followed by bacterial inoculation measured after overnight incubation. It counts as functional. A digest of the protocol:
as §3

Assay [6] is described as follows: Binding affinity to undecaprenyl-phosphate at 1 to 4 nmol after 30 mins by TLC method. An outline of the steps:
(§4)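 Lipid II or C55-P (1 nmol) incubated with 1, 2, 3 or 4 nmol compound in 50 mM Tris/HCl pH 7.5, 30 min at rt. Extracted twice with pyridinium acetate (6 M, pH 4.2)/butanol (1:2), then washed with butanol-saturated water. Organic phase run on silica TLC in chloroform/methanol/water/ammonia (88:48:10:1) and stained with phosphomolybdic acid; loss of lipid band scored. Done twice.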

A short description of assay [7]: Binding affinity to lipid 2 at 4 nmol after 30 mins by TLC method. An outline of the steps: as §4
Assay [8] can be described thus: Binding affinity to Bacillus subtilis UDP-MurNAc-L-Ala-gamma-DGlu-meso-Dap-D-Ala-D-Ala by ITC method. An outline of the steps: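 Park's nucleotide was isolated from Bacillus subtilis. ITC run at 25 °C in DMSO:H2O (85:15). The lipid II analogue (0.375 mM) was titrated into 0.025 mM test compound.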
(Isothermal titration calorimetry measures the heat released or taken up as one component is titrated into another.)

The subject of assay [9] is Streptococcus pneumoniae. The assay can be described thus: Antibacterial activity against Streptococcus pneumoniae D39 infected in C57BL/6J mouse at 1 x 10^4 cfu/mouse assessed as mouse survival rate at 1 to 5 mg/kg, iv administered 1 hr post infection measured after 48 hrs relative to control. It counts as functional. An outline of the steps:
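C57BL/6J female mice, 6-8 weeks, infected i.p. with 0.2 mL S. pneumoniae D39 suspension (1×10^4 c.f.u. per mouse), an inoculum giving at least 90% mortality within 48 h; 6 per group. Single i.v. dose 1 h post-infection at 5, 2 or 1 mg per kg in PBS:Cremophor-EL:DMSO (94:5:1); vehicle and vancomycin (5 mg per kg) controls. Survival scored at 48 h; log-rank test.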

In assay [10] the test system is Streptococcus pneumoniae. Put plainly: Antibacterial activity against Streptococcus pneumoniae D39 infected in C57BL/6J mouse at 5 x 10^4 cfu/mouse assessed as reduction of bacterial burden in blood at 1 to 5 mg/kg, iv administered 1 hr post infection measured after 12 to 22 hrs relative to control. The class given is functional. A digest of the protocol:
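Female C57BL/6J mice, 6-8 weeks, 4 per group, given 0.2 mL S. pneumoniae D39 i.p. (5×10^4 c.f.u. per mouse). At 1 h post-infection a single i.v. dose of 5 or 1 mg/kg was given in PBS:Cremophor-EL:DMSO (94:5:1). Vehicle and vancomycin 5 mg/kg groups were included. Blood c.f.u. counted at 12, 18 and 22 h.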

Assay [11] has as its system Staphylococcus aureus. The assay can be described thus: Antibacterial activity against Staphylococcus aureus ATCC 29213 at lipid 2/test compound molar ratio 0.5 preincubated with lipid 2 for 30 mins followed by bacterial inoculation measured after overnight incubation. It counts as functional. An outline of the steps:
as §3

The MIC is the smallest concentration in the dilution series that meets the test's criterion for growth inhibition. The term Kd denotes a measure of binding affinity in units of concentration. A lower Kd goes with higher affinity. As to `CC[C@@H](C)[C@@H](NC(=O)[C@@H](CCC(N)=O)NC(=O)[C@H](CO)NC(=O)[C@@H](NC(=O)[C@H](N)Cc1ccc(-c2ccccc2)cc1)[C@@H](C)CC)C(=O)N[C@H](C(=O)N[C@@H](CO)C(=O)N[C@H]1C(=O)N[C@@H](C)C(=O)N[C@@H](CCCCN)C(=O)N[C@@H]([C@@H](C)CC)C(=O)O[C@H]1C)[C@@H](C)CC`, the MIC against Staphylococcus aureus [1] was 0.5 µg/mL (≈ 0.391 µM); against Staphylococcus aureus [2], 0.5 µg/mL (≈ 0.391 µM); in the assay on Enterococcus faecalis it was 0.5 µg/mL (≈ 0.391 µM); with Streptococcus pneumoniae [3] it was < 0.032 µg/mL; against Streptococcus pyogenes it was < 0.25 µg/mL. The result (in the assay with Staphylococcus aureus [4]; in [6]; in assay [7]) was inactive. Further, the outcome in the assay with Staphylococcus aureus [5] and in the assay on Staphylococcus aureus [11] was Active. The compound also displayed a Kd in [8] of 23 µM. Moreover, the Survival in the assay with Streptococcus pneumoniae [9] turned out to be 100%. For the same compound, the Activity in the assay with Streptococcus pneumoniae [10] came out at 6 deltalog10CFU/ml.
